# According to ChEMBL document CHEMBL1140136, “Structural modifications of N-(1,2,3,4-tetrahydronaphthalen-1-yl)-4-aryl-1-piperazinehexanamides: influence on lipophilicity and 5-HT7 receptor activity. Part III” (J Med Chem, 2008):
# Active and inactive are the calls of the source. The calls are words filed in the database; no cut-off is given here.
# Experiments:
# [1] = biological target: 5-hydroxytryptamine receptor 7 (Rattus norvegicus, UniProt P32305); test: Displacement of [3H]LSD from rat cloned 5HT7 receptor expressed in HEK293 cells; type: cell-based
# Chain of 5-hydroxytryptamine receptor 7 (Rattus norvegicus, UniProt P32305) (P32305 whole entry): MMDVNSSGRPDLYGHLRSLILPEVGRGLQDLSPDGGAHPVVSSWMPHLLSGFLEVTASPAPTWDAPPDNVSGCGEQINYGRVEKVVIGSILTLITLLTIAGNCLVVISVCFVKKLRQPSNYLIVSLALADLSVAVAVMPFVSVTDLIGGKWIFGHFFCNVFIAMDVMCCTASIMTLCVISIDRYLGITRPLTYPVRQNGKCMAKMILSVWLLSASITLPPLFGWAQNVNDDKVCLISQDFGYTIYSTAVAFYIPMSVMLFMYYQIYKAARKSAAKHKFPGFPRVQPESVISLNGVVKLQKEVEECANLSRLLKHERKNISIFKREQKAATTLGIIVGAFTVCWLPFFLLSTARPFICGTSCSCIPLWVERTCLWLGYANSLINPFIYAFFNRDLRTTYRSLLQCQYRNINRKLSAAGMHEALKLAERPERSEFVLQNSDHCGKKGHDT
# In short: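 Rat recombinant 5-HT7 membranes (30 µg) from HEK-293 cells, with 2.5 nM [3H]-LSD and 6-9 compound concentrations. Incubated 60 min at 37 °C in 50 mM Tris, 10 mM MgCl2, 0.5 mM EDTA, pH 7.4, then filtered. Nonspecific binding with 10 µM 5-CT. Ki via Cheng-Prusoff; three experiments in triplicate.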
# [2] = biological target: T1, 5-hydroxytryptamine receptor 1A (Homo sapiens, UniProt P08908); test: Displacement of [3H]8-OH-DPAT from human cloned 5HT1A receptor expressed in HEK293 cells; type: cell-based
# T1 sequence (P08908 whole entry): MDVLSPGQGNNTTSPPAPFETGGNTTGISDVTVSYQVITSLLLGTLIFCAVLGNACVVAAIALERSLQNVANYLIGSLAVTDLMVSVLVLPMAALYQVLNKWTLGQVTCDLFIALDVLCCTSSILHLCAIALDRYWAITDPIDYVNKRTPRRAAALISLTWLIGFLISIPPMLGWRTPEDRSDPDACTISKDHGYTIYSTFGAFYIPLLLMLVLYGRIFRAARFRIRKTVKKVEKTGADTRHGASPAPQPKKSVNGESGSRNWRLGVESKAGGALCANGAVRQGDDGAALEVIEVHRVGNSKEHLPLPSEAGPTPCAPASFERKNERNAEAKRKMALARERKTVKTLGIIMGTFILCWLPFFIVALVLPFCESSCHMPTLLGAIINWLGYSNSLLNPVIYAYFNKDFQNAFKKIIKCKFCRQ
# In short: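 Membranes (40 µg) from HEK-293 cells stably expressing human 5-HT1A, with 1.0 nM [3H]-8-OH-DPAT and compound (0.1 nM-10 µM). Incubated 120 min at 37 °C in 50 mM Tris-HCl pH 7.4, 5 mM MgSO4, then filtered. Nonspecific binding with 10 µM 5-HT. Ki by nonlinear fit and Cheng-Prusoff; three experiments in triplicate.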
# D(2) dopamine receptor = D(2) dopamine receptor (Homo sapiens, UniProt P14416); test: Displacement of [3H]spiroperidol from human cloned dopamine D2L receptor expressed in rat C6 cells; type: cell-based
# Chain of D(2) dopamine receptor (P14416 whole entry): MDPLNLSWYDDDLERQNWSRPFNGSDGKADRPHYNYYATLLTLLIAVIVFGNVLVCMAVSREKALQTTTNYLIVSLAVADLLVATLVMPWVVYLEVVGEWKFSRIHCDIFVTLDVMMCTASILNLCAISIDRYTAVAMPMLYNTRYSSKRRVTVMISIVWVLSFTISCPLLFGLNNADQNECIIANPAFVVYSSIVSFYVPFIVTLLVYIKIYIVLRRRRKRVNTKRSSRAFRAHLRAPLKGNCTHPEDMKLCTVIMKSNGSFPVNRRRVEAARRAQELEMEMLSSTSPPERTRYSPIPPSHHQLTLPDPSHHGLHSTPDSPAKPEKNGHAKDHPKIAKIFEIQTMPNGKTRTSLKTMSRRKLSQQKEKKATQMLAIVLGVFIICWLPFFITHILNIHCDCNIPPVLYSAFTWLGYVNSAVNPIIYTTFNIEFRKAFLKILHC
# [3] = Selectivity for rat cloned 5HT7 over human cloned dopamine D2
# [4] = biological target: 5-hydroxytryptamine receptor 7 (Cavia porcellus) (UniProt P50407); test: Agonist activity at 5HT7 receptor assessed as relaxation of substance P-induced Dunkin-Hartley guinea pig ileum contraction relative to 5-carboxamidotryptamine; type: functional, tissue-based; design: scale not given: the % may be the effect or the level left
# Chain of 5-hydroxytryptamine receptor 7 (Cavia porcellus) (P50407 whole entry): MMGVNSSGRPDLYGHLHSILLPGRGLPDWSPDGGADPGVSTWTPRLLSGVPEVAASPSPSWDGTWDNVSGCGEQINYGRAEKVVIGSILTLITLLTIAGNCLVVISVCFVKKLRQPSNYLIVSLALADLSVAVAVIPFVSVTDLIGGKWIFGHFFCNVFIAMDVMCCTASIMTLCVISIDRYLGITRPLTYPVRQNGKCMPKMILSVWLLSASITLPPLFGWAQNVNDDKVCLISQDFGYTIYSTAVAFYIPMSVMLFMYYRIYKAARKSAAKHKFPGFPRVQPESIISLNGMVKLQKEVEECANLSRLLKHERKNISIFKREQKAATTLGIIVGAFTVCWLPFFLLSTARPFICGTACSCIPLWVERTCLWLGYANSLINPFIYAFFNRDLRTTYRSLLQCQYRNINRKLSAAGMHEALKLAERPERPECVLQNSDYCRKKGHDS
# In short: (§1)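 Male Dunkin-Hartley guinea pigs (300-350 g); 3 cm proximal ileum segments were held under 1.0 g tension in Krebs-Henseleit at 37 °C, gassed with 95% O2/5% CO2. The bath contained 1 µM atropine, ketanserin and pyrilamine. Compound (0.001-10 µM) or the 5-CT reference was added 5 min before 100 nM substance P, giving noncumulative curves. Read-out was % reduction of contraction height; EC50 by nonlinear fitting.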
# [5] = Selectivity for rat cloned 5HT7 over human cloned 5HT1A
# [6] = biological target: T2, 5-hydroxytryptamine receptor 7 (Cavia porcellus, UniProt P50407); test: Agonist activity at 5HT7 receptor assessed as relaxation of substance P-induced Dunkin-Hartley guinea pig ileum contraction; type: functional, tissue-based; in short: as §1
# T2 sequence (P50407 whole entry): as above
# [7] = biological target: 5-hydroxytryptamine receptor 7 (Cavia porcellus) (UniProt P50407); test: Agonist activity at 5HT7 receptor assessed as relaxation of substance P-induced Dunkin-Hartley guinea pig ileum contraction at 3 mM; type: functional, tissue-based
# In short: (§2)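 Guinea pig ileum was contracted by 100 nM substance P in Krebs-Henseleit with atropine, ketanserin and pyrilamine (1 µM each). Agonist tests were repeated after 5-HT7 desensitization: 60 min equilibration with 3 µM 5-CT, bath changed every 15 min. Relaxation was scored at single test concentrations as % reduction in contraction height.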
# [8] = biological target: 5-hydroxytryptamine receptor 7 (Cavia porcellus) (UniProt P50407); test: Agonist activity at 5HT7 receptor assessed as relaxation of substance P-induced Dunkin-Hartley guinea pig ileum contraction at 1 mM; type: functional, tissue-based; in short: as §2
# [9] = biological target: 5-hydroxytryptamine receptor 7 (Cavia porcellus) (UniProt P50407); test: Agonist activity at 5HT7 receptor assessed as relaxation of substance P-induced Dunkin-Hartley guinea pig ileum contraction at 2 mM; type: functional, tissue-based; in short: as §2
# [10] = biological target: 5-hydroxytryptamine receptor 7 (Rattus norvegicus) (UniProt P32305); test: Displacement of [3H]LSD from rat cloned 5HT7 receptor expressed in HEK293 cells at […]; type: cell-based
# Chain of 5-hydroxytryptamine receptor 7 (Rattus norvegicus) (P32305 whole entry): as the sequence (P32305 whole entry) above
# [11] = Elimination half life in CD1 albino mouse brain at 10 mg/kg, ip; type: ADME, organism-based; design: dose 10 mg/kg, route intraperitoneal; details: read-out: beta t1/2
# In short: (§3)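 Male CD1 albino mice (25-30 g), 10 mg/kg i.p., 3 mice per time point. Brains were removed, blotted, frozen, homogenized in water (1 g/10 mL) and extracted twice with hexane/isoamyl alcohol. Parent and 1-arylpiperazine metabolite were measured by RP-HPLC-UV at 230 nm. LLOQ about 0.1 µg/g; no residual-blood correction. Cmax read directly, AUC by linear trapezoidal rule, t1/2 by noncompartmental analysis.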
# [12] = Cmax in CD1 albino mouse brain at 10 mg/kg, ip after 120 mins; type: ADME, organism-based; design: dose 10 mg/kg, route intraperitoneal; in short: as §3
# Mus musculus [13] = test: AUC in CD1 albino mouse brain at 10 mg/kg, ip; type: ADME, organism-based; design: dose 10 mg/kg, route intraperitoneal; details: in vivo; in short: as §3
# [14] = Cmax in CD1 albino mouse brain at 10 mg/kg, ip after 60 mins; type: ADME, organism-based; design: dose 10 mg/kg, route intraperitoneal; in short: as §3
# Mus musculus [15] = organism: Mus musculus; test: Ratio of plasma AUC to brain AUC in CD1 albino mouse; type: ADME, organism-based; details: in vivo
# In short: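 Male CD1 mice (25-30 g) were dosed at 10 mg/kg ip, 3 per time point. Trunk blood plasma and brain homogenate were extracted with hexane/isoamyl alcohol and analysed by RP-HPLC-UV at 230 nm. Quantification limit was ~0.1 µg/mL or µg/g. AUC was calculated by the linear trapezoidal rule, noncompartmental, extrapolated to infinity where possible.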
# [16] = Cmax in CD1 albino mouse plasma at 10 mg/kg, ip after 30 mins; type: ADME, organism-based; design: dose 10 mg/kg, route intraperitoneal
# In short: (§4)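 Male CD1 mice (25-30 g) received 10 mg/kg ip, with 3 mice per time point. Heparinized trunk blood gave plasma; brain was homogenized in water (1 g/10 mL). Samples were extracted with hexane/isoamyl alcohol and assayed by RP-HPLC-UV at 230 nm with an internal standard. Quantification limits were 0.1 µg/mL plasma and 0.1 µg/g brain. Cmax and its time were read from the data.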
# Mus musculus [17] = test: Volume of distribution in CD1 albino mouse plasma at 10 mg/kg, ip; details: in vivo
# [18] = Elimination half life in CD1 albino mouse plasma at 10 mg/kg, ip; details: read-out: beta t1/2
# [19] = Cmax in CD1 albino mouse brain at 10 mg/kg, ip after 30 mins; type: ADME, organism-based; design: dose 10 mg/kg, route intraperitoneal; in short: as §4
# [20] = biological target: T2, 5-hydroxytryptamine receptor 7; test: Antagonist activity at 5HT7 receptor assessed as inhibition of 4-(2-Diphenyl)-N-(4-pyridinylmethyl)-1-piperazinehexanamide mediated relaxation of substance P-induced Dunkin-Hartley guinea pig ileum contraction; type: functional, tissue-based; details: read-out: pA2 (converted)
# In short: (§5)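 Male Dunkin-Hartley guinea pigs (300-350 g); whole proximal ileal segments (~3 cm) held under 1.0 g tension in Krebs-Henseleit, 95% O2/5% CO2, 37 °C. Bath contained 1 µM atropine, ketanserin and pyrilamine. Contraction evoked by 100 nM substance P; agonist added 5 min before; selective 5-HT7 antagonist at 0.1-3 µM; isometric tension relaxation, noncumulative curves.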
# [21] = biological target: T2, 5-hydroxytryptamine receptor 7; test: Antagonist activity at 5HT7 receptor assessed as inhibition of N-(4-Cyanophenylmethyl)-4-(2-diphenyl)-1-piperazinehexanamide mediated relaxation of substance P-induced Dunkin-Hartley guinea pig ileum contraction; type: functional, tissue-based; details: read-out: pA2 (converted); in short: as §5
# [22] = biological target: T2, 5-hydroxytryptamine receptor 7; test: Antagonist activity at 5HT7 receptor assessed as inhibition of 2-[6-[4-(2-Diphenyl)-1-piperazinyl]-1-oxohexyl]-1,2,3,4-tetrahydroisoquinoline mediated relaxation of substance P-induced Dunkin-Hartley guinea pig ileum contraction; type: functional, tissue-based; details: read-out: pA2 (converted); in short: as §5
SMILES,Ki [1] [nM],Ki [2] [nM],Ki (D(2) dopamine receptor) [nM],also measured
O=C(CCCCCN1CCN(c2ccccc2-c2ccccc2)CC1)NCc1ccncc1,0.98,70,185,Selectivity ratio [3]: 95; Activity [4]: 87%; Selectivity ratio [5]: 25; EC50 [6]: 310 nM
CSc1ccccc1N1CCN(CCCCCC(=O)NCc2ccc(C#N)cc2)CC1,9,94,5.3,–
CC(C)c1ccccc1N1CCN(CCCCCC(=O)N2Cc3ccccc3C2)CC1,54,22,65,–
c1ccc(-c2ccccc2N2CCNCC2)cc1,–,–,–,half-life [11]: 1.45 h; Cmax [12]: 410 ng/g; AUC (Mus musculus [13]): 94 µg/min/mL
NCCc1c[nH]c2ccc(C(N)=O)cc12,–,–,–,Activity [4]: 100%
CSc1ccccc1N1CCN(CCCCCC(=O)NCc2ccccc2)CC1,22,12,33,–
CC(C)c1ccccc1N1CCN(CCCCCC(=O)N2CCc3ccccc3C2)CC1,6,3.7,1.3,–
CSc1ccccc1N1CCN(CCCCCC(=O)NCc2ccc(OS(C)(=O)=O)cc2)CC1,148,10.3,30,–
CSc1ccccc1N1CCN(CCCCCC(=O)NCc2ccncc2)CC1,34.8,8.2,64,–
CSc1ccccc1N1CCNCC1,–,–,–,half-life [11]: 1 h; Cmax [14]: 500 ng/g; AUC (Mus musculus [13]): 85 µg/min/mL
N#Cc1ccc(CNC(=O)CCCCCN2CCN(c3ccccc3-c3ccccc3)CC2)cc1,0.58,–,142,Ratio AUC (Mus musculus [15]): 0.7; half-life [11]: 1.15 h; Cmax [16]: 760 ng/mL; Vd (Mus musculus [17]): 11 L/kg; half-life [18]: 1.08 h; Activity [4]: 82%; Cmax [19]: 540 ng/g; EC50 [6]: 600 nM
O=C(CCCCCN1CCN(c2ccccc2-c2ccccc2)CC1)N1CCc2ccccc2C1,3.81,95,362,Selectivity ratio [3]: 95; Activity [4]: 89%; Selectivity ratio [5]: 25; EC50 [6]: 490 nM
CC1CCN(CC[C@H]2CCCN2S(=O)(=O)c2cccc(O)c2)CC1,–,–,–,Kb [20]: 11 nM; Kb [21]: 20.4 nM; Kb [22]: 15.8 nM
CS(=O)(=O)Oc1ccc(CNC(=O)CCCCCN2CCN(c3ccccc3-c3ccccc3)CC2)cc1,5.7,106,723,–
COc1ccccc1N1CCN(CCCCCC(=O)NCc2ccncc2)CC1,389,19,501,–

# The remaining compounds from weak to strong by Ki (D(2) dopamine receptor), led by results:
Ki [1] [nM],Ki [2] [nM],Ki (D(2) dopamine receptor) [nM],SMILES,also measured
179,3.2,730,COc1ccccc1N1CCN(CCCCCC(=O)N2Cc3ccccc3C2)CC1,–
–,161,503,O=C(CCCCCN1CCN(c2ccccc2-c2ccccc2)CC1)NCc1ccccc1,Activity [7]: Active; Activity [8]: inactive; Activity [9]: Active; Activity [10]: 62%; EC50 [6]: 4500 nM
296,43,311,COc1ccccc1N1CCN(CCCCCC(=O)NCc2ccc(C#N)cc2)CC1,–
224,13,226,COc1ccccc1N1CCN(CCCCCC(=O)NCc2ccccc2)CC1,–
42,1.07,96,CSc1ccccc1N1CCN(CCCCCC(=O)N2Cc3ccccc3C2)CC1,–
8.3,124,93,O=C(CCCCCN1CCN(c2ccccc2-c2ccccc2)CC1)N1Cc2ccccc2C1,–
71,29,91,COc1ccccc1N1CCN(CCCCCC(=O)NCc2ccc(OS(C)(=O)=O)cc2)CC1,–
32.9,2.04,40,CSc1ccccc1N1CCN(CCCCCC(=O)N2CCc3ccccc3C2)CC1,–
31,40,22,COc1ccccc1N1CCN(CCCCCC(=O)N2CCc3ccccc3C2)CC1,–
5.1,325,21,CC(C)c1ccccc1N1CCN(CCCCCC(=O)NCc2ccncc2)CC1,–
8.6,53,20,CC(C)c1ccccc1N1CCN(CCCCCC(=O)NCc2ccc(C#N)cc2)CC1,–
215,139,9.2,CC(C)c1ccccc1N1CCN(CCCCCC(=O)NCc2ccccc2)CC1,–
76,57,7.8,CC(C)c1ccccc1N1CCN(CCCCCC(=O)NCc2ccc(OS(C)(=O)=O)cc2)CC1,–
